According to the EternaBench riboswitch data:

Columns and labels:
[1] = test system: MS2 coat protein; assay: apparent Kd, MS2 coat protein; higher = weaker binding; RNA-MaP array
Outline: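 The designed RNAs, transcribed from sequenced DNA templates on an Illumina sequencing chip, were incubated with fluorescently labeled MS2 coat protein at room temperature. Protein ranged from 1.5 nM to 3 μM, with 0.8–1.5 h incubation at the lowest and 10–20 min at the highest concentrations, in Tris-HCl pH 7.5 buffer with KCl, MgCl2, BSA, DTT, tRNA and Tween20, with or without input ligand. The median of per-cluster binding-curve fits gives the apparent Kd, and designs measured on fewer than 10 clusters were excluded.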

[2] = test system: MS2 coat protein; assay: apparent Kd, MS2 coat protein; higher = weaker binding; RNA-MaP array; FMN 200 µM where present
Outline: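 Designs were transcribed by stalled E. coli RNA polymerase on Illumina sequencing-chip clusters. They were titrated with SNAP-549-labelled MS2 coat protein from 0.7 or 1.5 nM, doubling to 3 µM, without and then with constant ligand. Buffer: 100 mM Tris-HCl pH 7.5, 80 mM KCl, 4 mM MgCl2, BSA, DTT, yeast tRNA, Tween-20. Green signal was normalised to red-channel RNA signal and control-cluster median Fmax. Apparent Kd is the median of filtered per-cluster binding-curve fits.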

[3] = designed as: OFF switch for flavin mononucleotide, no ligand
[4] = ligand present: flavin mononucleotide, designed as: OFF switch for flavin mononucleotide
[5] = designed as: ON switch for flavin mononucleotide, no ligand
[6] = ligand present: flavin mononucleotide, designed as: ON switch for flavin mononucleotide
[7] = designed as: OFF switch for tryptophan, no ligand

Sequence	apparent Kd [2, 3]	apparent Kd [2, 4]	further results
UACCAUAGACCAGUUAGCGACACAUGAGGAUCACCCAUGUAGAGAAGGUGCUCUAUCUUAAGACGCAAGGAUAUCUGCAUUAUA	–	–	apparent Kd [1, 3]: 20.3 nM; apparent Kd [1, 4]: 21.9 nM
AAAACUUAUCAGAAGGAACGCACUCAACCGUUGUUAGGAUAUGAUCACCUAACAUGAGGAUCACCCAUGUUCACAGUAGGAGAC	–	–	apparent Kd [1, 5]: 130 nM; apparent Kd [1, 6]: 89.5 nM
CCCAAUUUCCGAGAUAUGGGUCCAACUAAACGAGGACCGGUACGGCCGCCACUCGACUACAAACAUGAGGAUCACCCAUGUAAAG	–	–	apparent Kd [1, 7]: 17 nM; apparent Kd ([1]; ligand present: tryptophan, designed as: OFF switch for tryptophan): 17.4 nM
GCCAUAAAAGAGAAGGGCGGCCACCUACGAACCGCAGGAUAUCUUUGCUUUCCUCGGACAUGAGGAUCACCCAUGUGGCCAAUA	–	–	apparent Kd [1, 3]: 97.3 nM; apparent Kd [1, 4]: 160 nM
CUGUUACAUGAGGAUCACCCAUGUUUUUGGUUAAGAGGAUAUGGCACAUGGUUAAACGUUCCAGAAGGCUUUGCAC	–	–	apparent Kd [1, 5]: 11.8 nM; apparent Kd [1, 6]: 8.94 nM
UUGUAACAUGAGGAUCACCCAUGUAUGAACUAACAAGGAUAUGCGUGAGUCAGAUAAGACGCAGAAGGUGUCAGAU	–	–	apparent Kd [1, 5]: 10.3 nM; apparent Kd [1, 6]: 7.55 nM
AAGUGACAUGAGGAUCACCCAUGUGAGGAUAUGGCUGAACAGAAAUAUGGGAAAAGAGCCAGAAGGCACGCCGG	–	–	apparent Kd [1, 3]: 62.3 nM; apparent Kd [1, 4]: 112 nM
AAUACACUUGAGAAGGCCCAAACAUGAGGAUCACCCAUGUGACAUGUAAUCGCCGCGAAUGGAAGGGAGGAUAUCAGAAUCCAC	–	–	apparent Kd [1, 5]: 16.2 nM; apparent Kd [1, 6]: 17.5 nM
UCUGGUAUGACGGCCGCCACUAGAUCGUGAGAAGCCUGCAUACAUGAGGAUCACCCAUGUCUCACUAGGACCGGGUCAUUCCAAU	–	–	apparent Kd ([1]; designed as: ON switch for tryptophan, no ligand): 66.1 nM; apparent Kd ([1]; ligand present: tryptophan, designed as: ON switch for tryptophan): 22.3 nM
AUACAGCUAGGAUAUCCGAUAGUAUACAUGAGGAUCACCCAUGUCCUGACGGCCGACCAUGGAGAAGGAGCAGAUA	–	–	apparent Kd [1, 3]: 42.2 nM; apparent Kd [1, 4]: 31.9 nM
AGUUUGGGCGCAGGAUAUCUUCACAUGAGGAUCACCCAUGUCCAUAAGAUAUUUAUGUCAUUUGGAGAGAAGGGCGGUUGUAAU	–	–	apparent Kd [1, 5]: 55.1 nM; apparent Kd [1, 6]: 36.1 nM
UAUAAACAGCCUGGUUACUCGUCGCGCUUGCGAGGACCGGUACGGCCGCCACUCGACCCAUCACAUGAGGAUCACCCAUGUCCCA	–	–	apparent Kd [1, 7]: 31.7 nM
CACGCUCACCAGAAGGCAGAGCAUAAAUGACAUGAGGAUCACCCAUGUACGCAGGAGAUCGGGUCUGAGGAUAUGGCAAUAGGC	–	–	apparent Kd [1, 5]: 21.4 nM; apparent Kd [1, 6]: 20.5 nM
CCAGUUACCAGAGGAUAUGAUUCCAGAGUUAAGGGUAUUCACAUGAGGAUCACCCAUGUGCUCCUUCAGAAGGCUGAUAACCCG	–	–	apparent Kd [1, 3]: 39.8 nM; apparent Kd [1, 4]: 49.4 nM
UGACCCAUGACAUGAGAUGACAUGAGGAUCACCCAUGUGUACAAGGAUAUGUUGGUCGACGAUCGGCAGAAGGUGUAAUGGGAU	56.6 nM	282 nM	–
AAAAAGUGAGGAUAUGCUUUUAUUUAUUAUUAUUAUUAUUUGCAGAAGGCACAUGAGGAUCACCCAUGUAAGAA	31.7 nM	24.9 nM	–
AUUUUGUCAGGAUAUGACUAGUAGGACGAGAGUGCUACUACUUAGAAGGGACAUGAGGAUCACCCAUGUAUUCC	16 nM	17.4 nM	–
GACUGCAUGUAAGGAUAUCGACUGGAAUACAGUCGAGAAGGUACAUGAGGAUCACCCAUGUAAUAAGAUCAAUAAUAAGCAGUC	14.9 nM	33.1 nM	–
GUAGCAUAGACAGGAUAUCUAUACCCGAAAGGGACAUGAGGAUCACCCAUGUUGCGAAAGCGGUGGGAGAAGGGUCUAUGCUAC	–	–	apparent Kd [2, 5]: 25.4 nM; apparent Kd [2, 6]: 6.04 nM
CGAUGUUAUGUCAGGAUAUACAUUGCGAAAGCAAUGUAGAAGGGACAUGAGGAUCACCCAUGUCCUAACCAUCG	13.1 nM	17.1 nM	–
GAGAAGUCAGGAUAUGCUGCUCGUCACUUGCGUGAUGAGUAGCAGAAGGGACAUGAGGAUCACCCAUGUAAAGG	136 nM	315 nM	–
AAACAUGUCCGAGGAUAUCUGGAAACAUUUUCAAGAGAAGGCGGACAUGAGGAUCACCCAUGUCUCUCCUCAUCAACUAUAAAU	8.24 nM	60.6 nM	–
UUAAAUCAUGUAGGAUAUCCGAUGCGAAGCGUUGGAGAAGGACAUGAGGAUCACCCAUGUUCUAGCGUCUGAGUACAGAUGCAA	30.6 nM	140 nM	–

Sequence	apparent Kd [2, 3]	apparent Kd [2, 4]	further results
CGAUCUUCAGUCAGGAUAUGCUGGCACGAAGAGUUGUAGAAGGGACAUGAGGAUCACCCAUGUCGGACGUUGUA	19 nM	17.4 nM	–
CUGGAUCACGCAGGAUAUUACAUGAGGAUCACCCAUGUCAGGACUGCAAUAUCGUCUCCUCAUUGUGAGAAGGGCGGAAUCAUU	17.7 nM	86.8 nM	–
AUAAUAGAGUCAGGAUAUGGACAUGAGGAUCACCCAUGUGCAGGGAUCCUCCCAGAAGGGACAUCUAAACAAAAGGCGCUAUCC	307 nM	147 nM	–
GCAUCCAUAGUGAGGAUAUACCUCUGGAUACAUAGGUAGAAGGCACAUGAGGAUCACCCAUGUUCUUAGGAUGC	28.7 nM	35.4 nM	–
UAGCUUGACGCAGGAUAUCCAAGGCUGAAAUGAGGAGAAGGGCGCCAAACAUGAGGAUCACCCAUGUAUUAUGCAGGGUCCUCA	362 nM	180 nM	–
GUAUAUAUUACAUGAGGAUCACCCAUGUCAGAACGGGUAAUCAGAAGGUAUUAUUAGAGAAAGGGUAAGGAUAUGAUUAUAUAU	–	–	apparent Kd [2, 5]: 605 nM; apparent Kd [2, 6]: 224 nM
UACAGACAUGAGGAUCACCCAUGUGAGGAUAUCGAUAACAAUAAAAUAAUAUAAACAACGAGAAGGCACAGCAU	57.4 nM	73 nM	–
ACCACGUCAGCGAUAUGAUCGAGAGAUCAUGUCGCUGAAUUUAGAAGGACAUGAGGAUCACCCAUGUAGGAUAUGGGUCGUGGA	–	–	apparent Kd [2, 5]: 39.1 nM; apparent Kd [2, 6]: 11.8 nM
AUUUAGUGCGAGAAGGCGUGGUCACAUGAGGAUCACCCAUGUCAGUACACGAGGAUAUCGAUCCGCUAUGUAAACCUAGGCGGC	–	–	apparent Kd [2, 5]: 101 nM; apparent Kd [2, 6]: 6.89 nM
GGAAAACAUGAGGAUCACCCAUGUGAGGAUAUCGAUGUCCAAAAAGAGGUGCGGGACUCGAGAAGGCACUUGGA	55.1 nM	54 nM	–
UCGGCGCGAGGAUAUGCGGUUUGUGCUUUGGGCCCUGGCGUACAUGAGGAUCACCCAUGUAGAAGGCGUGUUGC	21.3 nM	21.3 nM	–
GGCUCAUUUACAUUAAUGUGCUGACAGGAUAUCCACGGCGGUUCCUACAUGAGGAUCACCCAUGUGGAGAAGGGUCGCUAAUGG	12.4 nM	18.9 nM	–
CAUCAGUGUUAAGGAUAUGGCAGCGGAAGCGCACCAGAAGGUAGCACAUGAGGAUCACCCAUGUGUUCUGGCUUGAGCGUGAUC	36.5 nM	75.2 nM	–
CCGUUACAUGAGGAUCACCCAUGUGAGGAUAUCGAUGUGACUAGCAGCGUGCGGGACUCGAGAAGGCACUUGGC	57.8 nM	41.5 nM	–
UGCGGUAGAGGAUAUACAUUGAAUUUGAUUCAUGUAAAACUACAUGAGGAUCACCCAUGUAGAAGGCUAUCGCU	17.4 nM	36.1 nM	–
ACGUUUUUUGAGGAUAUGCGACGUUCCUUCGUCGUAGAAGGCGAUACAUGAGGAUCACCCAUGUUUAUGGGCAU	119 nM	137 nM	–
ACAUGAGGAUCACCCAUGUUAUUUGGGAAUUAAUUUAUUUGUAGAAGGAUGUUUUCUUGUUAGUCAUAGGAUAUACUAUUAAAU	40.7 nM	34.4 nM	–
GAUUAACAUGAGGAUCACCCAUGUGAGGAUAUGAACUUGCCCACUUACCCUUUAGAGUUUAGAAGGCGCAUUUC	18.9 nM	19 nM	–
GGGCAAUAGUAGAAGGGAUAUACGAAAGGUAUAUCAGGAUAUACAUGAGGAUCACCCAUGUUCUAACAGUGAUAGUCCUCCCUA	24.3 nM	171 nM	–
ACCUCACAUGAGGAUCACCCAUGUUAGGAUAUCUCGGCGCCCUGCAGGCAGUGGCACCAGAGAAGGAACGUGCA	22.5 nM	25.3 nM	–
UGUCAGUAACAAGGAUAUUGGAGUUAAUGGCUACGAGAAGGUGUUACAUGAGGAUCACCCAUGUCCUCGCCUGUAGCAAGGACA	87.2 nM	567 nM	–
UUUUAUUAGUAGAAGGACGGAGAGUAUGUAGUCGUAGGAUAUACAUAAGACAUGAGGAUCACCCAUGUGUGUAUUUUGGGUAUG	15.7 nM	13.2 nM	–
GCUGCAUAGGCAGGAUAUGCAAUAAUUCGAAUAAAAUUUAACGAAUUAACAUGAGGAUCACCCAUGUAGAAGGGCCUGUGCAGU	5.49 nM	4.69 nM	–
